Test results taken from article PMC4539245 (Nature chemical biology, 2013).
pIC50: −log10 of the molar value.

Experiments:
[1] = tested on: Kv1.1, Kv1.2, Kv1.5 and Kv1.6 versus Kv2.1, Kv3.1 and Kv4.3; assay: TEVC in Xenopus oocytes, block of different Kv channels; assay type: cell-based; settings: 500 nM Psora-4, +40 mV
In short: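 Channels expressed in Xenopus oocytes and recorded by two-electrode voltage clamp in modified ND96 (96 mM NaCl, 4 mM KCl, 5 mM HEPES, pH 7.5). Cells were held at −80 mV and stepped to +40 mV for 2 s every 10 s. Test compound was applied at 500 nM from a 10 mM DMSO stock, and block was analysed at +40 mV.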

Kv1.5 mutant channels = assay: TEVC in Xenopus oocytes, Kv1.5 scanning mutants; assay type: cell-based, human
Kv2.1 = molecular target: T1, Kv2.1 (Homo sapiens, UniProt Q14721); assay: TEVC in Xenopus oocytes, Kv2.1 wild type; assay type: cell-based; settings: read-out: IC50 for Kv2.1
T1 sequence (Q14721 1-858): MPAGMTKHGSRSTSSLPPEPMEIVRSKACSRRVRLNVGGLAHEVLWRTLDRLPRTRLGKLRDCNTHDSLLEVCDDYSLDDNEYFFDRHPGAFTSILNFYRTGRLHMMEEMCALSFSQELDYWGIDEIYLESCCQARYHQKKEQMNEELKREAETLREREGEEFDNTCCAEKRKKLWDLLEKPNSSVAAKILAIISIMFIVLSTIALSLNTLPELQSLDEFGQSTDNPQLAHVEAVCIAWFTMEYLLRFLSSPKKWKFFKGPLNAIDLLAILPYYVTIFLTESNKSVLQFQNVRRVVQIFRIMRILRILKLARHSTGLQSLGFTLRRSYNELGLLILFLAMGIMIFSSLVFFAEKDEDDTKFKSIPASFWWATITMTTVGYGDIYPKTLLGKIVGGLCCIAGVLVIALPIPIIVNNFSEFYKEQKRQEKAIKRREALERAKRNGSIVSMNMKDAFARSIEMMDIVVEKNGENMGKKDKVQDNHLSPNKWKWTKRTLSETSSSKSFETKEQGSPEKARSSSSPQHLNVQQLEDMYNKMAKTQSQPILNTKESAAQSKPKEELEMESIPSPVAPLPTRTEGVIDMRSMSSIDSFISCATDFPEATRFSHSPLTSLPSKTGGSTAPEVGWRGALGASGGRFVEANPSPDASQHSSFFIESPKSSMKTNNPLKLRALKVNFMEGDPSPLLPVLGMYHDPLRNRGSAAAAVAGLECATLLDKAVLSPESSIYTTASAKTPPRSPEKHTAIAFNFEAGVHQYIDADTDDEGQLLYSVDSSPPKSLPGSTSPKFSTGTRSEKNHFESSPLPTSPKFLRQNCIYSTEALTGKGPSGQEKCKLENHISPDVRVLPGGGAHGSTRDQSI
In short: (§1)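 Stage IV–V X. laevis oocytes cultured at 18 °C for 1–13 d in HEPES-buffered saline, pH 7.4, with gentamycine and pyruvate. Two-electrode voltage clamp in modified ND96 (4 mM KCl, pH 7.5). Currents were evoked by 2-s pulses to +40 mV every 10 s from −80 mV. Compound was taken from a 10 mM DMSO stock.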

Kv2.1 SP+CC mutant = assay: TEVC in Xenopus oocytes, Kv2.1 SP+CC six-fold mutant; assay type: cell-based
In short: as §1

Kv1.5 = settings: read-out: IC50 for block of Kv1.5; cited from earlier work
Kv1.3 = settings: read-out: IC50 for block of Kv1.3; cited from earlier work
Kv1.5 A503L mutant = assay: TEVC in Xenopus oocytes, Kv1.5 A503L mutant; assay type: cell-based, human; settings: versus wild-type Kv1.5
Kv3.1 = settings: cited from earlier work
Kv1.5 channels = Kv1.5 channels (Homo sapiens, UniProt P22460); assay type: cell-based
Chain of Kv1.5 channels (P22460 whole entry): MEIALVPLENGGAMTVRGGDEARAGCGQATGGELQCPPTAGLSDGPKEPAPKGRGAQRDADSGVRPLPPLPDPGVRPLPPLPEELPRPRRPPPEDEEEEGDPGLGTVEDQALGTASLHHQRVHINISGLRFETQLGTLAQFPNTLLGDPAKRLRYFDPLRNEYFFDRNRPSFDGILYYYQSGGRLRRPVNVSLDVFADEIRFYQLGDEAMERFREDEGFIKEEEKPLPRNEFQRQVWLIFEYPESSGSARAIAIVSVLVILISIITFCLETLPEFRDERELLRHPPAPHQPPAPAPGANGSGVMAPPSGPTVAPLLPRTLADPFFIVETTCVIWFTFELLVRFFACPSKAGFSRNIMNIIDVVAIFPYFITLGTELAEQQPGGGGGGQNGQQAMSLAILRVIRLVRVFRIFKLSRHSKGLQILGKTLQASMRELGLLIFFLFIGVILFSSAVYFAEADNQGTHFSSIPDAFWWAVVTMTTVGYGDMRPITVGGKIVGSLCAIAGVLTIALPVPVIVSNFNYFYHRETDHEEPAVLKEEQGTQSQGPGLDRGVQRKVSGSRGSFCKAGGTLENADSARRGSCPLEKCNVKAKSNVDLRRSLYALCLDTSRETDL

O=c1ccc2c(OCCCCc3ccccc3)c3ccoc3cc2o1 [Psora-4]
sensitivity of Kv1 subfamily members versus Kv2.1, Kv3.1 and Kv4.3 [1]: much more sensitive | Hill coefficient of side-pocket and central cavity mutants (Kv1.5 mutant channels; mutants that strongly reduced potency, with the exception of I502A): […] | increase of IC50 by S4, S4-S5 linker and S5 mutations (Kv1.5 mutant channels; side-pocket hits versus wild-type Kv1.5): up to 276 fold | pIC50 (Kv2.1): ~5.41 | Hill coefficient for Kv2.1 SP+CC (Kv2.1 SP+CC mutant): […] | pIC50 (Kv2.1 SP+CC mutant; read-out: IC50 for Kv2.1 SP+CC, six-fold mutant): 6.24 | pIC50 (Kv1.5): […] | pIC50 (Kv1.3): […] | increase of IC50 for A503L mutant (Kv1.5 A503L mutant): ~100 fold | block of other K+ channels including Kv3.1 (Kv3.1): micromolar range

CC[N+](CC)(CC)CC [TEA, tetraethyl-ammonium]
effect on inhibition by 100 nM Psora-4 (Kv1.5 channels): prevented the otherwise complete inhibition | effect on kinetics of Psora-4 block (Kv1.5 channels): slowed the kinetics of block

CCCCC[N+](CCCCC)(CCCCC)CCCCC [TPA, tetrapentyl-ammonium]
competition with Psora-4 in the central cavity (Kv1.5 channels; TPA pre-applied, same conditions as TEA): no apparent competition

CCCCN1CCCCC1C(=O)Nc1c(C)cccc1C (centres unmarked) [bupivacaine]
inhibition of S4 and S4-S5 linker mutants (Kv1.5 mutant channels; control pore blocker, side-pocket mutants): None of the mutations in the S4 segment or the S4–S5 linker reduced bupivacaine inhibition
